From publication PMC12257300 (RSC Advances, 2025)
*: point of attachment. Fmoc = O=C(OCC1c2ccccc2-c2ccccc21)*

Key:
[1] = Gelation by inverted tube test / minimum gelation concentration; format: physicochemical; details: 1 w/v% of sequence + 1 w/v% H-FQFQFK-NH2 in PBS
How it was run: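 Gels formed by adding PBS to the peptide acetate salt in a tube, then repeated vortexing (1 min) and sonication (5 min), and resting overnight at room temperature before assessment.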

[2] = soft Fmoc-WWRR-NH2 based hydrogels; cited from earlier work
[3] = Rheology, shear recovery experiment; format: physicochemical; details: 2 w/v% P4 biogel, shear strain 50%, 1 Hz, 25 °C
How it was run: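 Hydrogel (350 μL) loaded on a 25 mm plate and rested 5 min. G′ and G′′ were recorded for 60 s at 1 Hz and 1% strain, then strain was raised to 50% for 30 s. The cycle was repeated 4 times under a 1 N normal force at 25 °C, in threefold.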

Gelation behavior of co-formulation with parent peptide (inverted tube test) [1] | Substance | other results
self-supporting hydrogels | H-WRWRFQFQFK-NH2 [P2, H-WRWRFQFQFK-NH2] | –
self-supporting hydrogels | H-RRWWQFQFK-NH2 [P5, H-RRWWQFQFK-NH2] | –
– | Fmoc-WWRR-NH2 | Storage modulus G′ of reported hydrogel [2]: ~100 Pa
– | H-RWRWQFQFK-NH2 [P4, H-RWRWQFQFK-NH2] | tan δ at increased shear strain [3]: 0.6
